In ChEMBL document CHEMBL3877241 (J Med Chem, 2016):
Calls of active or inactive are those of the source. The rule behind the calls is not given here.

Key:
[1] = target: Receptor-type tyrosine-protein kinase FLT3 (Homo sapiens) (UniProt P36888); experiment: Inhibition of FLT3 (unknown origin) at 0.1 uM preincubated for 20 mins followed by [33P]ATP addition measured after 120 mins by Hotspot assay relative to control
Method in brief: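 Radiometric HotSpot kinase assay. Buffer: 20 mM HEPES pH 7.5, 10 mM MgCl2, 1 mM EGTA, 0.02% Brij35, 0.02 mg/mL BSA, 0.1 mM Na3VO4, 2 mM DTT, 1% DMSO. Compound added about 20 min before ATP/[33P]ATP (10 μM final). Reactions run 120 min at 25 °C, spotted on P81 filters and washed in phosphoric acid. Activity expressed relative to DMSO after background subtraction. Single-concentration panel at 100 nM in duplicate.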

[2] = target: Phosphatidylinositol 4,5-bisphosphate 3-kinase catalytic subunit gamma isoform (Homo sapiens, UniProt P48736); experiment: Inhibition of human PI3Kgamma (S144 to A1102 residues) expressed in mammalian expression system assessed as residual activity at 100 nM by KINOMEScan assay relative to control
Method in brief: (§1)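 DiscoveRx competition-binding panel of 97 kinases, measuring binding to the kinase ATP site rather than catalytic turnover. The test compound was run at a single 100 nM concentration. Results are given as % of control binding.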

[3] = target: Tyrosine-protein kinase JAK3 (Homo sapiens) (UniProt P52333); experiment: Inhibition of human JAK3 JH1 catalytic domain (I781 to S1124 residues) expressed in mammalian expression system assessed as residual activity at 100 nM by KINOMEScan assay relative to control
Method in brief: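 DiscoveRx KINOMEscan competition binding against ATP sites in a 97-kinase panel, with compound at 100 nM. Binding reported as % of control.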

[4] = target: T1, High affinity nerve growth factor receptor (Homo sapiens, UniProt P04629); experiment: Inhibition of human NTRK1 (G475 to G790 residues) expressed in mammalian expression system assessed as residual activity at 100 nM by KINOMEScan assay relative to control; method in brief: as §1
Target sequence in this assay (P04629 33-796 limits assumed): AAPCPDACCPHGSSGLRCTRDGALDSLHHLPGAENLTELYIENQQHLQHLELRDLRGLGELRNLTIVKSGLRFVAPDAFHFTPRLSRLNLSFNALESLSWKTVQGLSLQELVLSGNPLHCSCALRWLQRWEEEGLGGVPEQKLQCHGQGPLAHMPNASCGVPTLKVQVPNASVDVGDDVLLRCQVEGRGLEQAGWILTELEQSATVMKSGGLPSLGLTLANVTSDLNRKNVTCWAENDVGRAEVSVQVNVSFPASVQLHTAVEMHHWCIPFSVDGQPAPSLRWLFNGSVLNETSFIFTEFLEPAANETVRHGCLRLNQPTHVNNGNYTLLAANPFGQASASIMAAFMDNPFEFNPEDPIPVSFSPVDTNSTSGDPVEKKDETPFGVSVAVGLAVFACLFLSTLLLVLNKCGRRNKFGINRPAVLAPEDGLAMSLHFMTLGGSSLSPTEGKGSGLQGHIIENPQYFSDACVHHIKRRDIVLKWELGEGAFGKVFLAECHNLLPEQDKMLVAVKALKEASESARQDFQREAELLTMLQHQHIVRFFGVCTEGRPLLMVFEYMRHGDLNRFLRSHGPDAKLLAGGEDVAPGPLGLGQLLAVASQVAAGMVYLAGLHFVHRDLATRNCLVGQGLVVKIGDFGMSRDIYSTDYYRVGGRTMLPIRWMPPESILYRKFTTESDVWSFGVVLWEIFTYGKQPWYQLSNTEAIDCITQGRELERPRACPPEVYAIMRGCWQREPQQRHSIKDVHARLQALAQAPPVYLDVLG

[5] = target: Mitogen-activated protein kinase 10 (Homo sapiens, UniProt P53779); experiment: Inhibition of human MAPK10 (V28 to Q422 residues) expressed in mammalian expression system assessed as residual activity at 100 nM by KINOMEScan assay relative to control; method in brief: as §1
[6] = target: T1, High affinity nerve growth factor receptor; experiment: Inhibition of human NTRK1 (G475 to G790 residues) expressed in mammalian expression system by KINOMEScan assay
Target sequence in this assay (P04629 whole entry, the tested form may be a part): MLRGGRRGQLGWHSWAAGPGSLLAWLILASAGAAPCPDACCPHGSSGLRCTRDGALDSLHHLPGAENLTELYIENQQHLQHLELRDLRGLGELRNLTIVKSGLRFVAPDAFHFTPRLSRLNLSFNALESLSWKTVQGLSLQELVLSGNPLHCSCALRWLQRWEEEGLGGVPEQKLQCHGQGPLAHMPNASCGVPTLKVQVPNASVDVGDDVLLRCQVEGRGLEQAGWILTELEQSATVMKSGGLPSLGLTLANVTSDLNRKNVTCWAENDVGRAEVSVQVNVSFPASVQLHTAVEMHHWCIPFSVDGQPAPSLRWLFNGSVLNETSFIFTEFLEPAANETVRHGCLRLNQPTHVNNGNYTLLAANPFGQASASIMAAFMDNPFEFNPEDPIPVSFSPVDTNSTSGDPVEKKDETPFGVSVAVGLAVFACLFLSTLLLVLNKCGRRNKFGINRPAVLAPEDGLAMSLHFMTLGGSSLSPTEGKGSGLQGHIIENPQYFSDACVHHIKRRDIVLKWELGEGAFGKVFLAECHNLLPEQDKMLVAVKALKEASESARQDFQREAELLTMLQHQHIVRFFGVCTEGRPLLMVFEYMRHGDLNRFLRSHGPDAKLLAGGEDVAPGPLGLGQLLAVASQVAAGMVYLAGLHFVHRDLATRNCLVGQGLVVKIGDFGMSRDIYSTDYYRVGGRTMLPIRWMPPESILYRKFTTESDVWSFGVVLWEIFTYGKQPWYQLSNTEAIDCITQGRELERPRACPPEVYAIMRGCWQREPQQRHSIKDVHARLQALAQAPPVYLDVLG

[7] = Antiproliferative activity against human KG1 cells after 48 hrs by CellTiter-Glo assay; format: functional, cell-based; settings: KG-1, 48 h
[8] = target: T2, Protein deacetylase HDAC6 (Homo sapiens) (UniProt Q9UBN7); experiment: Inhibition of HDAC6 in human KMS-12-BM cells assessed as increase in acetylated tubulin level at 2 times antiproliferative IC50 up to 48 hrs by immunoblot method; format: cell-based
T2 sequence (whole entry): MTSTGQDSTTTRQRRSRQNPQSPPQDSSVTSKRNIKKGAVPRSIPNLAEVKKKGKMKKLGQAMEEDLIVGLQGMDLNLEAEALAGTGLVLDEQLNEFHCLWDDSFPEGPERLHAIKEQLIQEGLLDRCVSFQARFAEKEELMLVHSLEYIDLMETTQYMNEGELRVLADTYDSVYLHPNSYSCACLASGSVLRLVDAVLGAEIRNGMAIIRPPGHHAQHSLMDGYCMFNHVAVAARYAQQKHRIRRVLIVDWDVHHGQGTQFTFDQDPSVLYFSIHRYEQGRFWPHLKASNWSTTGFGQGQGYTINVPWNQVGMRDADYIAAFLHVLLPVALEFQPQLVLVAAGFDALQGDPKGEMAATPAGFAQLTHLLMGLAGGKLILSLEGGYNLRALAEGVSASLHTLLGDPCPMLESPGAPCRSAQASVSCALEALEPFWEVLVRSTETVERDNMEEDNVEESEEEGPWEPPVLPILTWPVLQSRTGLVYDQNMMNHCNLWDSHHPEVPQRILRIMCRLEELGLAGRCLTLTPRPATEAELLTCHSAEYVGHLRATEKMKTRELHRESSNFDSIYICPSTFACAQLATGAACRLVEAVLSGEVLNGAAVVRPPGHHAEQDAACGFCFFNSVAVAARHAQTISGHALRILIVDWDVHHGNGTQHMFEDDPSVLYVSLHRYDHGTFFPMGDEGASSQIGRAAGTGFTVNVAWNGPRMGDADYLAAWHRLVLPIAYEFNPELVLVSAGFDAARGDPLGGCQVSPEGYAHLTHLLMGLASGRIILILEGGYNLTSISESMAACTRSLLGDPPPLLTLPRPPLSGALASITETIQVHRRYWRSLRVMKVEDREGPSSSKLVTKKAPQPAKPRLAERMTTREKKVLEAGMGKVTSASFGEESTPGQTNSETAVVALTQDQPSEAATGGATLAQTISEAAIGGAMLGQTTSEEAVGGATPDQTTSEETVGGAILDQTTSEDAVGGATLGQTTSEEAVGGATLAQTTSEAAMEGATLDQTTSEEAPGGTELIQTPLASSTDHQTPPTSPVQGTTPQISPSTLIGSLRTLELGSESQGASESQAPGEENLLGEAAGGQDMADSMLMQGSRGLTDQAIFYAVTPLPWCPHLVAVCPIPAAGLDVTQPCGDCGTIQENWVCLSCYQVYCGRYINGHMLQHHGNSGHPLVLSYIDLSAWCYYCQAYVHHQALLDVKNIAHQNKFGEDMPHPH
Method in brief: (§2)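 KMS-12-BM or MOLM-14 cells (at least 3x10^6 per condition) treated at about 2x their proliferation IC50 in a time course of 0 to 48 h. Tubastatin (15 μM, 48 h) used as HDAC6 control. Lysates immunoblotted for acetyl-α-tubulin and acetyl-H3 (Lys9/Lys14); re-probed for α-tubulin and H3.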

[9] = target: T2, Protein deacetylase HDAC6 (Homo sapiens); experiment: Inhibition of HDAC6 in human MOLM14 cells assessed as increase in acetylated tubulin level at 2 times antiproliferative IC50 after 16 to 48 hrs by immunoblot method; format: cell-based; settings: MOLM-14; method in brief: as §2
[10] = target: T2, Protein deacetylase HDAC6 (Homo sapiens); experiment: Inhibition of HDAC6 in HEL 92.1.7 cells harboring JAK2 V617F mutant assessed as increase in acetylated tubulin level at 0.1 uM after 1 hr by immunoblot method; format: cell-based
Method in brief: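 HEL92.1.7 cells seeded at 5x10^5/mL and treated 1 h at 0, 0.1, 0.5 and 1 μM. Lysed in RIPA with phosphatase/protease inhibitors, run on 10% SDS-PAGE and blotted to PVDF. Probed for acetyl-tubulin, acetyl-H3 (Lys9/Lys14), p-JAK2 (Y1007/1008) and p-STAT5 (Tyr694); membranes re-probed for tubulin, H3, JAK2 and STAT5. Quantified by densitometry.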

[11] = tested on: MOLM-14; experiment: Induction of apoptosis in human MOLM14 cells assessed as early apoptotic cells at 3 uM after 48 hrs by Annexin-V FITC/propidium iodide staining based flow cytometry (reference value: 3.6 to 3.7%); format: functional
Method in brief: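 MOLM-14 cells treated 48 h at the stated concentrations; doxorubicin as positive control. Stained with Annexin V-FITC and propidium iodide and analysed by flow cytometry (at least 10,000 events). Gated quadrants: Annexin V−/PI− viable, Annexin V+/PI− early apoptotic, Annexin V+/PI+ late apoptotic.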

Mitogen-activated protein kinase 10, sequence (P53779 whole entry, the tested form may be a part): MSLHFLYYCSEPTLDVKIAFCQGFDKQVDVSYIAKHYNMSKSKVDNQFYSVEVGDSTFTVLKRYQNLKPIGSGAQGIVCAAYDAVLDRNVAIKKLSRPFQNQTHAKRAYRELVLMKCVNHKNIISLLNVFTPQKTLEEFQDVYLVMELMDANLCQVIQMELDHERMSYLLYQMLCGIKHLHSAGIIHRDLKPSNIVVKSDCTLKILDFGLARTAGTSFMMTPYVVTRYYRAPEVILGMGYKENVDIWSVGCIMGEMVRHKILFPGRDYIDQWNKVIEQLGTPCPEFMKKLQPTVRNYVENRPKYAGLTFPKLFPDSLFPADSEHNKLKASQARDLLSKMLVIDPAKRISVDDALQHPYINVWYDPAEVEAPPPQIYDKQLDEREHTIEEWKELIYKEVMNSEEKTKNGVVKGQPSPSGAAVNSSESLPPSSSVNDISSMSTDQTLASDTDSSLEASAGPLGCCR
Receptor-type tyrosine-protein kinase FLT3 (Homo sapiens), sequence (P36888 whole entry): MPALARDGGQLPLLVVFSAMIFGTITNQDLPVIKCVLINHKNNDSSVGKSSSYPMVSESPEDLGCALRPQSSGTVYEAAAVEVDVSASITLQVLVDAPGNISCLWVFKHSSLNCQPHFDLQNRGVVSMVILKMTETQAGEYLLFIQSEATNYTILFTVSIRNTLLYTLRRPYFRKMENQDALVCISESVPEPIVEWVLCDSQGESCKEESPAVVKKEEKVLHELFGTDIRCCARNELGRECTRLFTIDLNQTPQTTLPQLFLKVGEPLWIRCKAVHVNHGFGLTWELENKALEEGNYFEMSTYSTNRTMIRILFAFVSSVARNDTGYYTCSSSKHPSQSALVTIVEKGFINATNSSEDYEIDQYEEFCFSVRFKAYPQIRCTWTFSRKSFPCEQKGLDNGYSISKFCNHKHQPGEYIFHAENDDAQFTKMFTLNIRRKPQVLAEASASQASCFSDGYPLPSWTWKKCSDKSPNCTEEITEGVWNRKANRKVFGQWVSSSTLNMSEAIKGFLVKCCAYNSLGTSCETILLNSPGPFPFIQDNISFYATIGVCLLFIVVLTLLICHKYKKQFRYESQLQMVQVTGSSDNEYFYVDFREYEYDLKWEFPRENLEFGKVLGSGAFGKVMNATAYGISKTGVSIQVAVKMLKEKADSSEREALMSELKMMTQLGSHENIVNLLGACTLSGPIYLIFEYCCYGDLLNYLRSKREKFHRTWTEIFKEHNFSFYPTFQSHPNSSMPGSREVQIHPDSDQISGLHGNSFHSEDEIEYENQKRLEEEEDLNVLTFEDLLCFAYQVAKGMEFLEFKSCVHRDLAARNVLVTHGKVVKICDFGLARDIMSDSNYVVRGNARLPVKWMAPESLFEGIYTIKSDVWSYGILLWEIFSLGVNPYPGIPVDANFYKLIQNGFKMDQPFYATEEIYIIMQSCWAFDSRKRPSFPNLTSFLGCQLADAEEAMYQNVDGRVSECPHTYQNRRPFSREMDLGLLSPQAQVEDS
Tyrosine-protein kinase JAK3 (Homo sapiens), sequence (P52333 whole entry, the tested form may be a part): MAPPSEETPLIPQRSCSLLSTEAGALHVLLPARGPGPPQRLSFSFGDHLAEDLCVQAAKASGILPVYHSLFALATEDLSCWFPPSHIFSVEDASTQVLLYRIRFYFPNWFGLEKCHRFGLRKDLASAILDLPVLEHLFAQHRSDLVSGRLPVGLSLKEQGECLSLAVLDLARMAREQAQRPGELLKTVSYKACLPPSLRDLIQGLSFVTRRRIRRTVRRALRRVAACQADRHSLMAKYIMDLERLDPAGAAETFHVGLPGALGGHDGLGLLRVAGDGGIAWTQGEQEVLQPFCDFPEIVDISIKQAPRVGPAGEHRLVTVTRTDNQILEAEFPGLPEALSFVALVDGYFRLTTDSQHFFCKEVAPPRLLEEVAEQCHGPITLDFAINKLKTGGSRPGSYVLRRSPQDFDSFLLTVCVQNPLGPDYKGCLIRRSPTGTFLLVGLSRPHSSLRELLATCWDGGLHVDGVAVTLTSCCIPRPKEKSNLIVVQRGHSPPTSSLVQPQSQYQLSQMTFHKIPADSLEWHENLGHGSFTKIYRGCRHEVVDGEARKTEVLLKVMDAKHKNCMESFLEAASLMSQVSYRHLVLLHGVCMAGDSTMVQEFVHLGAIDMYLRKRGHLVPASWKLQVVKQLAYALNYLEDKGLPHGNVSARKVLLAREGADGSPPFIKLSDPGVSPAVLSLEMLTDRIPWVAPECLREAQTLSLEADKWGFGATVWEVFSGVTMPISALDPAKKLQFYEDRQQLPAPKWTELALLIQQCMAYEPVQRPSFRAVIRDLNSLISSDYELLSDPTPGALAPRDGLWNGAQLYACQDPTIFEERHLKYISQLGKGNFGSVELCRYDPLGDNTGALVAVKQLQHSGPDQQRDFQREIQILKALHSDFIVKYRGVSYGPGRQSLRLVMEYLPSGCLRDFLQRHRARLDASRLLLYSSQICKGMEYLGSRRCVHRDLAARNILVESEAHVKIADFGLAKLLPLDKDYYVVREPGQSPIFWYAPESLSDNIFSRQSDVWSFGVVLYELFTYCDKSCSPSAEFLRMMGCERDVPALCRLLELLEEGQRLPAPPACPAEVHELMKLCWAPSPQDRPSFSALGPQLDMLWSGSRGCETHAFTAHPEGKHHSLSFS

SMILES: O=C(CCCCCCOc1ccc2cc1COC/C=C/COCc1cccc(c1)-c1ccnc(n1)N2)NO
- inhibition [1]: 67%
- Activity [2]: 5.7%
- Activity [3]: 7.9%
- Activity [4]: 13%
- Activity [5]: 29%
- IC50 [6]: 1000 to 10000 nM
- IC50 [7]: 1630 nM
- inhibition [8]: Active
- inhibition [9]: Active
- inhibition [10]: Active
- Activity [11]: 24.4%
